Data taken from ChEMBL document CHEMBL1124334, “Hypolipidemic 2-[4-(1,1-dimethylethyl)phenyl]-4H-3,1-benzoxazin-4-ones. Structure-activity relationships of a novel series of high-density lipoprotein elevators” (1989).

Legend:
Type in all cases: functional
Rattus norvegicus [1] = assay: Percent change in plasma total cholesterol in cholesterol-fed rats at 200 mg/kg dose given in a period of 3 days
In short: (§1)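 Young male Wistar rats (120–150 g), groups of eight, fed ad libitum rodent diet with 0.5% w/w cholesterol and 0.25% cholic acid for 10 days. Compound suspended in 0.5% w/w tragacanth mucilage and given daily by stomach tube over the final 3 days; controls got vehicle. After overnight starvation, rats were killed 3 h post final dose and cardiac blood taken into heparin.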

Rattus norvegicus [2] = species on record: Rattus norvegicus; assay: Change in plasma triglycerides in normocholesterolemic rats at 0.2 % composition of dose with diet given in a period of 3 days.
In short: (§2)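 Young male Wistar rats (120–150 g) fed basal powdered rodent diet ad libitum, with compound mixed into the diet at 0.2% w/w for 3 or 7 days. Plasma triglyceride and total cholesterol were then measured by standard enzymatic methods. Results are % change relative to controls.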

Rattus norvegicus [3] = assay: Percent change in plasma HDL cholesterol in cholesterol-fed rats at 200 mg/kg dose given in a period of 3 days; in short: as §1
Rattus norvegicus [4] = assay: Ratio of plasma HDL cholesterol/total cholesterol at 200 g/kg for 3 days; conditions: in the assay text read “200 mg/kg” for “200 g/kg”; in short: as §1
Rattus norvegicus [5] = species on record: Rattus norvegicus; assay: Change in plasma total cholesterol in normocholesterolemic rats at 0.2 % composition of dose with diet given in a period of 3 days.; in short: as §2
Rattus norvegicus [6] = assay: Percent change in plasma triglycerides in cholesterol-fed rats at 200 mg/kg dose given in a period of 3 days; in short: as §1
Rattus norvegicus [7] = species on record: Rattus norvegicus; assay: The compound was tested for % change in plasma triglycerides in normocholesterolemic rats at 0.2 % composition of dose with diet given in a period of 7 days; in short: as §2
Rattus norvegicus [8] = species on record: Rattus norvegicus; assay: The compound was tested for % change in plasma total cholesterol in normocholesterolemic rats at 0.2 % composition of dose with diet given in a period of 7 days; in short: as §2
[9] = Ratio of plasma HDL cholesterol/total cholesterol at 25 mg/kg for 3 days; conditions: dose 200 mg/kg; in the assay text read “200 mg/kg” for “25 mg/kg”; in short: as §1
Rattus norvegicus [10] = species on record: Rattus norvegicus; assay: Tested for % change in plasma total cholesterol in normocholesterolemic rats at 0.2 % composition of dose with diet given in a period of 3 days; in short: as §2
Rattus norvegicus [11] = species on record: Rattus norvegicus; assay: Tested for % change in plasma triglycerides in normocholesterolemic rats at 0.2 % composition of dose with diet given in a period of 3 days; in short: as §2
Rattus norvegicus [12] = species on record: Rattus norvegicus; assay: tested for % change in plasma triglycerides in normocholesterolemic rats at 0.2 % composition of dose with diet given in a period of 3 days; in short: as §2
Rattus norvegicus [13] = assay: The compound was tested for % change in plasma total cholesterol in cholesterol-fed rats at 50 mg/kg dose given in a period of 3 days; in short: as §1
Rattus norvegicus [14] = assay: The compound was tested for % change in plasma total cholesterol in cholesterol-fed rats at 100 mg/kg dose given in a period of 3 days; in short: as §1
[15] = Ratio of plasma HDL cholesterol/total cholesterol at 50 mg/kg for 3 days; in short: as §1
[16] = Ratio of plasma HDL cholesterol/total cholesterol at 100 mg/kg for 3 days; in short: as §1
Rattus norvegicus [17] = assay: The compound was tested for % change in plasma triglycerides in cholesterol-fed rats at 50 mg/kg dose given in a period of 3 days; in short: as §1
Rattus norvegicus [18] = assay: The compound was tested for % change in plasma HDL cholesterol in cholesterol-fed rats at 100 mg/kg dose given in a period of 3 days; in short: as §1
Rattus norvegicus [19] = assay: The compound was tested for % change in plasma triglycerides in cholesterol-fed rats at 100 mg/kg dose given in a period of 3 days; in short: as §1
Rattus norvegicus [20] = assay: The compound was tested for % change in plasma HDL cholesterol in cholesterol-fed rats at 50 mg/kg dose given in a period of 3 days; in short: as §1

Compound	Change (Rattus norvegicus [1])	Change (Rattus norvegicus [2])	Change (Rattus norvegicus [3])	Change in HDL/total cholesterol ratio (Rattus norvegicus [4])	Change (Rattus norvegicus [5])	Change (Rattus norvegicus [6])	Change (Rattus norvegicus [7])	Change (Rattus norvegicus [8])	further results
CC(C)(C)c1ccc(-c2nc3ccc(-c4ccccc4)cc3c(=O)o2)cc1	-8%	1%	60%	74	0%	0%	–	–	–
COC(=O)c1cc(Br)ccc1NC(=O)c1ccc(C(C)(C)C)cc1	-49%	-7%	-7%	70	-34%	-22%	–	–	–
CNc1nc(-c2ccc(C(C)(C)C)cc2)nc2ccc(C)cc12	27%	–	10%	-12	–	79%	–	–	–
CN(C(=O)c1ccc(C(C)(C)C)cc1)c1ccc(Br)cc1C(=O)O	-22%	10%	33%	59	-10%	-13%	–	–	–
Cc1ccc2nc(-c3ccc(C(C)(C)C)cc3)nc(O)c2c1	-17%	28%	24%	25	1%	-18%	–	–	–
CC(C)(C)c1ccc(-c2nc3ccc(Cl)cc3c(=O)o2)cc1	-18%	–	16%	31	–	-30%	-36%	-31%	–
CC(C)(C)c1ccc(-c2nc3ccc(I)cc3c(=O)o2)cc1	-26%	–	17%	50	–	-3%	-35%	-48%	–
CC(C)(C)c1ccc(-c2nc3ccc(C(C)(C)C)cc3c(=O)o2)cc1	63%	-17%	30%	-17	-15%	52%	–	–	–
CC(C)(C)c1ccc(C(=O)Nc2ccc(Br)cc2C(=O)O)cc1	-29%	-20%	24%	70	-56%	-26%	–	–	–
Cc1ccc2nc(Cc3ccc(C(C)(C)C)cc3)oc(=O)c2c1	1%	–	-19%	-27	–	27%	–	–	–
Cc1ccc2nc(-c3cccc(C(C)(C)C)c3)oc(=O)c2c1	43%	–	50%	–	–	22%	25%	-4%	Ratio [9]: 3
Cc1ccc2nc(-c3ccccc3C(C)(C)C)oc(=O)c2c1	-6%	–	-3%	–	–	-25%	-13%	-11%	Ratio [9]: 6
CC(C)(C)c1ccc(-c2nc3ccc(NS(=O)(=O)c4ccccc4)cc3c(=O)o2)cc1	7%	27%	30%	35	5%	-7%	–	–	–
CC(C)(C)c1ccc(-c2nc3ccc([N+](=O)[O-])cc3c(=O)o2)cc1	-23%	–	-8%	13	–	-19%	-27%	1%	–
Cc1ccc2nc(-c3ccc(C(C)C)cc3)oc(=O)c2c1	-26%	7%	33%	–	-11%	-17%	–	–	Ratio [9]: 79
CC(C)(C)c1ccc(-c2nc3ccccc3c(=O)o2)cc1	-41%	–	49%	131	–	-26%	-32%	-24%	–
CC(C)(C)c1ccc(C(=O)Nc2ccc(Br)cc2C(N)=O)cc1	-8%	29%	-1%	4	4%	-11%	–	–	–

Compound	Change (Rattus norvegicus [1])	Change (Rattus norvegicus [2])	Change (Rattus norvegicus [3])	Change in HDL/total cholesterol ratio (Rattus norvegicus [4])	Change (Rattus norvegicus [5])	Change (Rattus norvegicus [6])	Change (Rattus norvegicus [7])	Change (Rattus norvegicus [8])	further results
CCCCc1ccc2nc(-c3ccc(C(C)(C)C)cc3)oc(=O)c2c1	-4%	-32%	65%	69	-3%	22%	–	–	–
Cc1ccc2nc(-c3ccc(C(C)(C)C)cc3)n(C)c(=O)c2c1	2%	-3%	6%	-5	2%	8%	–	–	–
CC(C)(C)c1ccc(-c2nc3ccc(NS(C)(=O)=O)cc3c(=O)o2)cc1	-16%	-8%	22%	27	-3%	6%	–	–	–
COC(=O)c1ccc2nc(-c3ccc(C(C)(C)C)cc3)oc(=O)c2c1	29%	-13%	18%	-4	-2%	0%	–	–	–
CN(C)c1ccc2nc(-c3ccc(C(C)(C)C)cc3)oc(=O)c2c1	-4%	-12%	26%	22	10%	16%	–	–	–
COc1ccc2nc(-c3ccc(C(C)(C)C)cc3)oc(=O)c2c1	-28%	-52%	21%	–	-48%	-26%	–	–	Ratio (Rattus norvegicus [4]): 52
CC(C)(C)c1ccc(-c2nc3ccc(N)cc3c(=O)o2)cc1	-25%	1%	4%	25	4%	-11%	–	–	–
CCCCCCCCc1ccc2nc(-c3ccc(C(C)(C)C)cc3)oc(=O)c2c1	-9%	-14%	35%	29	-1%	-7%	–	–	–
CC(C)(C)c1ccc(C(=O)O)cc1	-62%	–	-50%	60	–	-38%	-41%	-38%	–
Cc1ccc(NC(=O)c2ccc(C(C)(C)C)cc2)c(C(=O)O)c1	-9%	–	91%	47	–	8%	–	–	Change (Rattus norvegicus [10]): -15%; Change (Rattus norvegicus [11]): -16%
CC(C)(C)c1ccc(-c2nc3ccc(C(F)(F)F)cc3c(=O)o2)cc1	-18%	-45%	-8%	11	-40%	-6%	–	–	–
COC(=O)c1cc(C)ccc1NC(=O)c1ccc(C(C)(C)C)cc1	-20%	-8%	25%	46	-4%	68%	–	–	–
Cc1ccc2nc(-c3ccccc3)oc(=O)c2c1	-2%	–	-2%	–	–	-4%	-1%	-12%	Ratio [9]: 4
CC(C)(C)c1ccc(-c2nc3ccc(Br)cc3c(=O)o2)cc1	-25%	–	74%	114	-47%	-3%	-40%	-39%	Change (Rattus norvegicus [12]): -16%; Change (Rattus norvegicus [13]): -12%; Change (Rattus norvegicus [14]): -25%; Ratio [15]: 49; Ratio [16]: 110; Change (Rattus norvegicus [17]): 6%; Change (Rattus norvegicus [18]): 71%; Change (Rattus norvegicus [19]): -6%; Change (Rattus norvegicus [20]): 40%
CCOC(=O)C(C)(C)Oc1ccc(Cl)cc1 [CLOFIBRATE]	-30%	–	-10%	8	–	-10%	-48%	-27%	–
O=C(O)c1cccnc1 [NIACIN]	-29%	–	20%	–	–	-39%	-3%	-4%	Ratio (Rattus norvegicus [4]): 63
